Experimental data gathered from unrelated publications.
Compare with care: the assays were run in different laboratories.
Oprm1: Mu-type opioid receptor (Oprm1, Mus musculus, UniProt P42866)
SIGMAR1: Sigma non-opioid intracellular receptor 1 (SIGMAR1, Homo sapiens, UniProt Q99720)
HTR2A: 5-hydroxytryptamine receptor 2A (HTR2A, Homo sapiens, UniProt P28223)

For `O=C(N[C@@H]1C=C[C@@]2(O)[C@H]3Cc4ccc(O)c5c4[C@@]2(CCN3CC2CC2)[C@H]1O5)c1c[nH]c2cnccc12`, the Ki was 0.56 nM (Oprm1; ligand displacement; radioligand).
`O=[N+]([O-])c1cn2c(n1)OC[C@@H](OCc1ccc(OC(F)(F)F)cc1)C2` gave a Kd of 13900 nM (ddn (Mycobacterium tuberculosis, UniProt P9WP15); binding; fluorescence).
The Ki of `O=C(N[C@H]1C=C[C@@]2(O)[C@H]3Cc4ccc(O)c5c4[C@@]2(CCN3CC2CC2)[C@H]1O5)c1n[nH]c2ccccc12` is reported as 0.33 nM (Oprm1; ligand displacement; radioligand).
For `CN[C@@H](C)[C@@H](O)c1ccccc1`, the Ki was > 10000 nM (SIGMAR1; ligand displacement; radioligand).
For `N#Cc1ccccc1-c1cc(-c2ccccn2)cn(-c2ccccc2)c1=O`, the IC50 was 58000 nM (Glutamate receptor ionotropic, kainate 2 (Grik2, Rattus norvegicus, UniProt P42260); ion current; patch clamp).
The Ki of `NCCc1c[nH]c2ccc(Cl)cc12` is reported as 889 nM (HTR2A; ligand displacement; radioligand).
`O=C(N[C@@H]1C=C[C@@]2(O)[C@H]3Cc4ccc(O)c5c4[C@@]2(CCN3CC2CC2)[C@H]1O5)c1c[nH]c2cccnc12` has a Ki of 0.41 nM (Oprm1; ligand displacement; radioligand).
With `COC(=O)/C=C/C(=O)N[C@@H]1CC[C@@]2(O)[C@H]3Cc4ccc(O)c5c4[C@@]2(CCN3CC2CC2)[C@H]1O5` the IC50 was 4.29 nM (Kappa-type opioid receptor (OPRK1, Homo sapiens, UniProt P41145, E297K); ligand displacement; radioligand; cell membranes).
`CN1CC[C@@]23CCCC[C@@H]2[C@@H]1Cc1ccc(O)cc13` gave a Ki of 2670 nM (SIGMAR1; ligand displacement; radioligand).
The Ki of `NCCc1c[nH]c2cc(F)ccc12` is reported as 606 nM (HTR2A; ligand displacement; radioligand).
